# Screening data from PubChem BioAssay.
# SIRT5 inh: SIRT5 desuccinylase inhibitors, primary screen, biochemical, fluorescence imaging, single point, set 5; NAD-dependent protein deacylase sirtuin-5, mitochondrial (Homo sapiens), Q9NXA8; Purified SirT5, succinyl-peptide AMC, trypsin-coupled fluorescence; inhibition, % at 15 µM; actives 1.1% (n = 330,000); AID 652115, 2013; in the data active = inhibition above about 15%; inconclusive = no clear call, values can overlap the other calls
# E-selectin induc: E-selectin induction in HUVECs, primary screen, imaging, HUVEC, immunofluorescence imaging, single point; P16581; normalized: neutral wells 0, TNF-alpha wells 100; activation, % at 7.58 µM; actives 0.37% (n = 260,000); AID 686992, 2013;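 active = mean E-selectin-positive cell signal at least 10% of the positive control, reached in at least 60% of replicates, without over 20% cell loss; inconclusive = no rule given, readout overlaps actives, possibly toxicity-flagged; inactive = the rest, including those meeting only one limit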
# Target sequence (P16581 whole entry, looked up): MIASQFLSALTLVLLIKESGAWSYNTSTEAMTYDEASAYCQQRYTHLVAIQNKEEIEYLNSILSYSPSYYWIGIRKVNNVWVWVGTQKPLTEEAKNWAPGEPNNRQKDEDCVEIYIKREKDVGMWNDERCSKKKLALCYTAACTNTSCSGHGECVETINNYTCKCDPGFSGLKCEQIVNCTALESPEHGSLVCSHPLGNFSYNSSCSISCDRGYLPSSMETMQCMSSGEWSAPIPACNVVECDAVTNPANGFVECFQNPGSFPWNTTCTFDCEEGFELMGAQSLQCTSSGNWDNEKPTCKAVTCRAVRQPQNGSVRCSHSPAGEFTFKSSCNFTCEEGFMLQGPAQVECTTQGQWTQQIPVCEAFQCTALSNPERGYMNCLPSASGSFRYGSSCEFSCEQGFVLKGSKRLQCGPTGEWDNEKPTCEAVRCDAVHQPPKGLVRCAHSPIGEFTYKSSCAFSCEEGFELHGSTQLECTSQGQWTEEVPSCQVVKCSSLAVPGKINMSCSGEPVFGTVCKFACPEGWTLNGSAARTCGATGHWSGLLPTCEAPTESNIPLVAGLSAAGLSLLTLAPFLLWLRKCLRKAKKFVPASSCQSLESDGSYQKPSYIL
#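 Material: HUVEC primary endothelial cells; Amount: 3,000 cells per well; Dosing: single concentration; Medium: EGM-2 growth medium on 0.1% gelatin-coated wells; Read-out basis: percent E-selectin-positive cells; Signal: immunofluorescence imaging; Control set: TNF-alpha, DMSO.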
# DENV2 CPE rescue: inhibitors of DENV2 cytopathic effect, primary screen, cell-based, plate reader, single concentration. DENV2-infected cells, cytopathic effect rescue. CPE inhibition, % at 9.99 µM. actives 1.7% (n = 350,000). AID 651640, 2012; in the data active = CPE inhibition above about 20%, passing the limit was not always enough; inconclusive = no clear call, values can overlap the other calls; tested in BHK-21 cells;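 note: 0% = median of neutral control wells and 100% = median of positive control wells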
# Numbers without * were called inactive; ? = inconclusive; · = no result given; ! = a repeat was not active. Sampled rows, rich in hits. Any-hit rate of the full collection: about 2.9%.
SMILES,SIRT5 inh,E-selectin induc,DENV2 CPE rescue
O=C1CN(C(=O)COC(=O)c2ccc(Cl)cc2)c2ccccc2N1,-7.6,-3.6,-7.5
CC(=O)c1ccc(NC(=O)c2cc3ccccc3o2)cc1,-3.5,0.3,3.2
COc1ccc(N2CCN(C(=O)c3cc(=O)[nH]c4ccccc34)CC2)cc1,3.0,·,-4.1
C[C@@H]1CCCCO[C@@H](CN(C)S(=O)(=O)c2ccc(F)cc2)[C@H](C)CN([C@H](C)CO)C(=O)c2cc(NC(=O)Nc3ccc4c(c3)OCO4)ccc2O1,4.8,0.1,23.8*
Cc1noc(C)c1NC(=O)N(C)C[C@@H]1Oc2c(NC(=O)Nc3ccc4c(c3)OCO4)cccc2C(=O)N([C@H](C)CO)C[C@@H]1C,-2.2,0.1,-3.7
Cc1ccc(S(=O)(=O)N(C)C[C@H]2Oc3ccc(NC(=O)C4CCCCC4)cc3C(=O)N([C@H](C)CO)C[C@H]2C)cc1,0.5,0.5,0.7
O=C(Nc1cccc(C(=O)N2CCCC2)c1)C1CCC1,-0.2,-1.0,-7.3
COC(=O)C1=C(C)N(Cc2cccc(C(F)(F)F)c2)C(=NCc2ccc3c(c2)OCO3)NC1c1cccc(C(F)(F)F)c1 (stereo not drawn),·,-0.4,4.7
COC(=O)c1c(NC(C)=O)sc2c1CCN(Cc1ccccc1)C2,18.0*,0.1,-0.9
Cc1noc(C)c1NC(=O)Nc1cccc2c1O[C@H](CN(C)S(=O)(=O)c1ccc(F)cc1)[C@@H](C)CN([C@@H](C)CO)C2=O,7.3,16.7,32.5*
O=C(OCCN1C(=O)c2ccccc2C1=O)c1ccccc1,0.2,-0.4,-0.4
COCC(=O)N1CCC2(CC1)CN(C(=O)Nc1ccccc1F)[C@@H](CO)c1[nH]c3cc(OC)ccc3c12,1.4,0.3,-10.8
CCNC(=O)C[C@H]1CC[C@@H]2[C@H](COc3ccc(NC(=O)NC(C)C)cc3C(=O)N2C)O1,-4.7,-0.1,40.9*
C[C@@H]1CCCCO[C@H](CN(C)S(=O)(=O)c2ccc(Cl)cc2)[C@H](C)CN([C@@H](C)CO)C(=O)c2cc(NC(=O)Nc3ccc4c(c3)OCO4)ccc2O1,1.0,-0.2,34.3*
O=C(NN1C(=O)/C(=C/c2cccc(O)c2)SC1=S)c1ccccc1O,7.0,·,6.6
C[C@H](CO)N1C[C@H](C)[C@H](CN(C)C(=O)Nc2ccc3c(c2)OCO3)OCc2ccccc2-c2ccccc2C1=O,·,-0.6,·
O=C(C1CCCC1)N1C[C@@H]2N[C@H](C1)C2c1ccc(-c2ccccc2F)cc1 (stereo partly drawn),25.2*!,0.2,0.7
COc1ccc(CN(C)C[C@H]2Oc3ccc(NC(=O)Nc4ccc(F)cc4)cc3CC(=O)N([C@H](C)CO)C[C@H]2C)cc1,1.7,-4.2,1.9
C[C@H](CO)N1C[C@H](C)[C@@H](CN(C)CC2CC2)Oc2cc(-c3cccc(C#N)c3)ccc2S1(=O)=O,16.0*,-0.3,18.2
O=C(OCc1ccccc1)/C(=C/c1cccc([N+](=O)[O-])c1)NC(=O)c1ccco1,-10.6,·,-5.4
CO[C@@H]1CN(C)C(=O)c2cc(NC(=O)c3ccccc3)ccc2OC[C@H](C)N(C(=O)C2CC2)C[C@@H]1C,5.3,0.1,95.5*
CCOC(=O)c1c(C)nc(C)c(C(=O)OCC)c1-c1ccc(OC)cc1,25.6*,·,-2.8
COc1cccc(C2c3c(oc4ccccc4c3=O)C(=O)N2CCCN2CCOCC2)c1OC (stereo not drawn),-1.4,45.9*,-5.1
COCCCN(Cc1ccco1)C(=O)Cn1ncc2c([nH]c3ccccc32)c1=O,-0.7,·,24.9*
C[C@@H]1CN([C@H](C)CO)C(=O)c2cc(NC(=O)c3ccncc3)ccc2O[C@@H]1CN(C)C(=O)Nc1ccc2c(c1)OCO2,19.8*,39.8*,?
SMILES,SIRT5 inh,E-selectin induc,DENV2 CPE rescue
CN1OC[C@@H]2CN3C(=O)N(c4cccc5ccccc45)c4ccccc4[C@@H]3C[C@@H]21,-9.8,0.0,6.8
O=C(C1CCC1)N1CC[C@@H]2[C@H](CO)Nc3ccc(C#Cc4cccc(F)c4)cc3[C@@H]21,5.0,30.6*,-11.7
NCCC(=O)N1c2ccccc2Sc2ccccc21,-0.8,·,1.8
C[C@@H]1CCCCO[C@@H](CN(C)Cc2ccc3c(c2)OCO3)[C@@H](C)CN([C@H](C)CO)C(=O)c2cc(NC(=O)Nc3ccc(F)cc3)ccc2O1,1.6,0.4,7.1
CO[C@@H]1CN(C)C(=O)c2cc(NC(=O)NC3CCCC3)ccc2OC[C@H](C)NC[C@@H]1C,0.2,-0.3,-13.4
O=C(CN1CCOCC1)NCC[C@@H]1CC[C@H](NC(=O)c2ccc3c(c2)OCO3)[C@@H](CO)O1,3.1,-0.2,22.0*
C[C@@H]1CN([C@H](C)CO)C(=O)c2cc(NC(=O)Cc3ccccc3)ccc2O[C@@H](C)CCCCO[C@@H]1CN(C)S(=O)(=O)c1ccc(Cl)cc1,12.7,0.2,-6.4
Cc1cc(Cl)ccc1OCC(=O)NN1C(=O)C2C3C=CC(C3)C2C1=O (stereo not drawn),-3.9,·,·
O=S(=O)(c1ccc(F)cc1)N1CCCCN2[C@H](CO)[C@H](c3ccc(-c4ccccc4F)cc3)[C@H]2C1,-1.3,·,·
CC(C)[C@H](NC(=O)C1CCN(S(=O)(=O)c2ccc(F)cc2)CC1)C(=O)N1CCCCCC1,9.7,14.0,0.5
Cc1nc(Sc2ccc(Cl)cc2)c(C#N)c(C)c1[N+](=O)[O-],-2.0,1.2,17.3
C[C@@H]1CN([C@H](C)CO)C(=O)c2cc(NC(=O)Nc3ccc(C(F)(F)F)cc3)ccc2O[C@@H]1CN(C)S(=O)(=O)c1ccccc1,9.1,7.9,-5.9
CCN(CC)CCNC(=O)CCN1N=C(c2ccccc2)CCC1=O,25.9*,0.1,-1.3
Cc1cc(C)c2nc(N3CCC(C(=O)N4CCCC4)CC3)sc2c1,1.3,·,-1.3
Cn1c(Cn2c(=O)sc3ccccc32)nnc1SCC(=O)N1CCN(c2ccccc2)CC1,·,0.9,1.2
CN1C(=O)c2cc(NC(=O)Nc3ccccc3)ccc2OC[C@H]2O[C@@H](CC(=O)O)CC[C@H]21,·,-0.2,·
O=C(c1cc(=O)[nH]c2ccccc12)N1CCN(c2ccc([N+](=O)[O-])cc2)CC1,-0.4,33.4*,2.8
C/C=C/C(=O)Nc1cccc(C2=NOC3(C2)C[C@H](C(N)=O)N(C(=O)/C=C/C)C3)c1 (stereo partly drawn),·,-0.2,-6.3
COc1ccc(C=Nc2ccc3[nH]ncc3c2)c(O)c1,-0.9,·,-3.4
C[C@H](CO)N1C[C@H](C)[C@@H](CN(C)Cc2ccc(C(=O)O)cc2)Oc2c(NS(=O)(=O)c3ccccc3)cccc2C1=O,-3.7,0.0,1.5
O=C(NNC(=O)c1ccc(O)cc1O)c1ccc(-c2ccccc2)cc1,-5.6,·,4.4
COc1ccc2[nH]c3c(c2c1)CCN1C(=O)C(CC(=O)NCc2ccc(OC)c(OC)c2)C[C@H](C(=O)N(C(C)C)C(C)C)[C@@]31C (stereo partly drawn),-5.3,0.0,5.3
CCCNC(=O)NC[C@@H]1[C@H](c2ccc(C3=CCCCC3)cc2)[C@@H](CO)N1C(C)=O,13.0,0.0,-8.2
COc1ccc(NC(=O)N(C)C[C@@H]2OCCCC[C@H](C)Oc3ccc(NC(=O)c4ccncc4)cc3C(=O)N([C@@H](C)CO)C[C@@H]2C)cc1,·,0.1,5.0
